ChEMBL document CHEMBL1155452, “Oncocin (VDKPPYLPRPRPPRRIYNR-NH2): a novel antibacterial peptide optimized against gram-negative human pathogens” (J Med Chem, 2010)

Tests used:
[1] = test system: Escherichia coli; assay: Antibacterial activity against Escherichia coli BL21 AI after 20 hrs by broth microdilution assay; assay type: functional
Outline: (§1)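 Nutrient-broth overnight cultures diluted in 1% TSB; E. coli BL21AI 7.5 × 10^5 cells/well, M. luteus ATCC 10240 2 × 10^6 cells/well. Peptides serially 2-fold diluted in 1% TSB from 128 to typically 0.5 μg/mL. Incubation at 37 °C; A595 read after 20 ± 2 h. MIC is the lowest concentration with absorbance not above medium only. Triplicate.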

[2] = test system: Micrococcus luteus; assay: Antibacterial activity against Micrococcus luteus ATCC 10240 after 20 hrs by broth microdilution assay; assay type: functional; settings: ATCC 10240, 20 h; outline: as §1

Row | Substance | MIC [1] [µg/mL] | MIC [2] [µg/mL]
1 | H-VDKPPYLPRPHPPRRIYNNR-OH | 64 | 32
2 | H-VDKPPYLPRPKPPRRIYNNR-OH | 16 | 16
3 | H-VDKPPYLPRPPPPRRIYNNR-OH | 128 | 64
